# NR2E3 ag-1: NR2E3 agonists in two-hybrid cells, primary screen, cell-based, luminescence, CHO-S, Gal4-NCOR/VP16-NR2E3; Photoreceptor-specific nuclear receptor (Homo sapiens), Q9Y5X4; luciferase; inhibition of corepressor binding, % at 3.98 µM; 0.35% of 360,000 active;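 active = inhibition above the mean of all tested compounds plus 3 SD, cut at about 70% in these data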;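 also: 0% = DMSO with NR2E3 transfected cells and 100% = cells lacking NR2E3 construct; higher means lower luciferase signal from less NR2E3 corepressor binding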
# Target sequence (Q9Y5X4 whole entry, looked up, the tested form may be a part): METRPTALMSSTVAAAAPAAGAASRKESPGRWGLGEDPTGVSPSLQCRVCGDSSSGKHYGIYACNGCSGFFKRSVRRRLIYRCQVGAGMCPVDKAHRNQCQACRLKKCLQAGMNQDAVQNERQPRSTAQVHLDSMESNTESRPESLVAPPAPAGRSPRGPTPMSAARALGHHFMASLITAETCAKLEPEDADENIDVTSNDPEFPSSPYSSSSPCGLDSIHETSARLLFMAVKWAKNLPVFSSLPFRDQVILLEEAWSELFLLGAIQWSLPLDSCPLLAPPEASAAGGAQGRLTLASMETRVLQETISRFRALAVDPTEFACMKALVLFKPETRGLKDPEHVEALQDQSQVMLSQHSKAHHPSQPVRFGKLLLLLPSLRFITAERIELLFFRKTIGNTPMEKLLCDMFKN
# COUP-TFII inh: NR2F2 transcriptional activity inhibitors, primary screen, cell-based, luciferase reporter, HEK293T, luminescence | COUP transcription factor 2 (Homo sapiens), P24468 | HEK293T NGFI-A luciferase reporter | inhibition, % at 8.6 µM | 0.7% of 370,000 active | AID 686940, 2013;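 active = inhibition above a per-plate cutoff, mean inhibition of test wells between control levels plus 3 SD, cut at about 38% in these data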;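 also: cells cotransfected with COUP-TFII expression vector driving the NGFI-A reporter; 0% = median of COUP-TF2 test wells and 100% = reporter-only cells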
# GalR3 antagonist: GalR3 antagonists in HEK293 cells, primary screen, cell-based, fluorescence readout; Galanin receptor type 3 (Homo sapiens), O60755; HEK293 GalR3-CNG cAMP membrane potential fluorescence; galR3 body fused to GalR1 C-terminus; inhibition, % at 3 µM; 0.44% of 360,000 active; AID 651719, 2012;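 active = inhibition above the screen-wide average plus 3 SD, cut at about 13% in these data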;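 also: forskolin and galanin both at EC90 stimulate the cells; cAMP rise reported by CNG channel membrane potential dye signal; 0% = forskolin plus galanin with DMSO and 100% = forskolin alone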
# Target sequence (O60755 1-299 limits assumed): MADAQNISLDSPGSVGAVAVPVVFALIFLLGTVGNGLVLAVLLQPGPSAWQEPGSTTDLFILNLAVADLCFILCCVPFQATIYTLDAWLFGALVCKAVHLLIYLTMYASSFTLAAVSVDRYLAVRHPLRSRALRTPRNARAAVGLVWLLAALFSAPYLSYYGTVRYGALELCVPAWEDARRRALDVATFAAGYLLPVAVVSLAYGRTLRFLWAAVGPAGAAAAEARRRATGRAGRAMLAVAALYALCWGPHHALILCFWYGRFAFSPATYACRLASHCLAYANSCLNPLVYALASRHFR
# CHT inh: inhibitors of human choline transporter CHT. 0.86% of 310,000 active. B-score at 10 µM. CHT-expressing cells, membrane potential dye, choline response; active compounds read low. High affinity choline transporter 1 (Homo sapiens), Q9GZV3;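 active = B-score over 3 SD under the library average, and starting fluorescence ratio not unusually high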;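 also: choline stimulus applied at its EC90 after an EC20 pre-addition; B-score computed on integrated fluorescence ratio after choline addition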
# NR2E3 ag-2: inhibitors of NR2E3-RetCOR corepressor binding, primary screen, NR2E3 agonist project, biochemical, TR-FRET, GST-NR2E3, biotin-RetCOR; inhibition of corepressor binding, % at 4.78 µM; 1536-well; Photoreceptor-specific nuclear receptor (Homo sapiens), Q9Y5X4; 0.12% of 320,000 active;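 active = percent inhibition above the cutoff of mean plus 3 SD of all tested compounds, set per screening campaign, cut at about 20% in these data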;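 also: 0% = DMSO wells and 100% = biotin wells as full block of FRET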
#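 Format: 1536-well format; test system: GST-NR2E3 and biotin-RetCOR proteins; read-out basis: percent inhibition of TR-FRET ratio; timing: 5 h incubation at 4 °C; detection: time-resolved FRET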
# CHT PAM: CHT positive allosteric modulators, primary screen, cell-based, membrane potential dye, choline EC20 | High affinity choline transporter 1 (Homo sapiens), Q9GZV3 | CHT-expressing cells; active compounds read high; LV-AA mutant CHT in HEK293 cells | B-score at 10 µM | 0.49% of 310,000 active;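 active = initial fluorescence not abnormally high and integrated response B-score, plate-corrected, over 3 SD above library mean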
# CHT act confirm: CHT activators, confirmation, cell-based, membrane potential dye, duplicate | activation, % at 10 µM | CHT-expressing cells, membrane potential dye fluorescence (FDSS); % of choline EC20–EC90 response window; HEK293 expressing CHT LV-AA mutant; choline added at its EC20 | shares compounds with CHT PAM | 91% of 2,500 active;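 active = primary screen active, with duplicate mean activation above negative control mean plus 3 SD, cut at about 11% in these data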
# HEK293 MP dye: membrane potential response in parental HEK293 cells, counter-screen for CHT activator project, cell-based, membrane potential dye | shares compounds with CHT PAM | 62% of 2,500 active | membrane potential dye fluorescence (FDSS); measured after EC20 choline addition | ratio readout change at 10 µM, hits read low | AID 623908, 2012;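 active = duplicate-averaged ratio beyond 3 SD from buffer wells, up or down, though filed actives are nearly all decreases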
# Numbers without * were called inactive; i = inactive; nt = no result shown. Shown are actives, neighbours in structure and some others; about 2.3% of the full set was active somewhere.
SMILES,NR2E3 ag-1,COUP-TFII inh,GalR3 antagonist,CHT inh,NR2E3 ag-2,CHT PAM,CHT act confirm,HEK293 MP dye
Cc1cc(C[n+]2cc(Cl)ccc2N)c2ncccc2c1,-39.6,-4.1,-5.2,i,3.0,15.8*,45.6*,-39*
c1ccc2c(N3CCOCC3)nc(N3CCOCC3)nc2c1,16.7,-7.1,-4.3,i,0.5,11.7*,47.9*,-85.7*
CCN1CCN(c2nc(NCCO)c3ccccc3n2)CC1,-25.4,0.4,-2.6,i,0.7,8.87*,75.9*,-79.1*
O=C1c2cccnc2C(=O)N1Cc1ccccc1,-0.2,2.6,0.4,i,4.5,i,nt,nt
Cc1cc(N2CCCC2)nc2ccc(NC(=S)NC(C)C)cc12,-21.2,9.9,-2.4,i,2.9,i,21.2*,-50.7*
O=C(c1ccc(F)cc1F)N1CCC(Oc2cccnc2)CC1,nt,0.8,nt,nt,nt,nt,nt,nt
O=S(=O)(c1ccccc1)N1CCN(c2nc(-c3cccnc3)nc3ccccc23)CC1,22.9,8.3,-4.5,nt,nt,nt,nt,nt
COc1cccc(OC[C@@H](O)CN2CCC(C(O)(c3ccccc3)c3ccccc3)CC2)c1,nt,-1.0,nt,nt,nt,nt,nt,nt
Cc1[nH]nc2c1C(c1cccs1)C1=C(CC(C)(C)CC1=O)N2 (stereo not given),-3.2,-4.9,-1.9,i,3.6,i,nt,nt
CCc1nnc(NC(=O)CSc2nc3c(c(=O)n2C)SC(C)C3)s1 (stereo not given),3.3,3.1,nt,i,8.5,i,nt,nt
COC(=O)c1cc2c(C)[nH]c(C)c2cc(C(=O)OC)c1=O,-6.5,10.3,-6.9,i,2.2,i,30.2*,-45.4*
COc1ccc(C(=O)NCc2cnn(C)c2)cc1OC1CCN(C(C)C)CC1,13.5,-0.7,3.7,nt,0.6,nt,nt,nt
Cc1cc(C)nc(NC(N)=NC(C)c2ccccc2)n1 (stereo not given),nt,-14.0,-5.9,i,1.4,6.31*,44.9*,-33.9*
CCCCCCCCN1CN2Cc3cc(F)ccc3C2CS1(=O)=O (stereo not given),nt,-2.5,nt,nt,nt,nt,nt,nt
Cc1cc(C[n+]2ncsc2N)c2ncccc2c1,-19.8,-3.7,11.3,i,-1.3,i,73.2*,-23.4*
NC(=O)c1ccsc1NC(=O)COC(=O)Cc1ccsc1,-13.6,14.2,-0.1,i,3.7,i,nt,nt
CN1CCCCc2c1nc1ccccc1c2N (tested in a mixture with another compound),-10.4,-9.2,-1.1,i,1.6,8.57*,22.7*,-48.5*
COc1ccc(C(=O)C(CCCCC(CN(C)C)C(=O)c2ccc(OC)cc2)CN(C)C)cc1 (stereo not given),10.0,-7.8,-2.0,i,1.8,i,15.3*,-27.2*
C#CCOCCOCCOCCNc1nc(N2CCN(C(=O)Cn3cc(CCCN=C(N)N)nn3)CC2)nc(N2CCN(C(=O)[C@H](Cc3ccc(O)cc3)n3cc(CCO)nn3)CC2)n1,nt,10.7,nt,nt,nt,nt,nt,nt
CCCCCn1c(=O)[nH]c2cc(C(=O)NCCCN3CCC(C)CC3)ccc2c1=O,-10.7,9.9,-6.2,i,-2.2,i,nt,nt
COc1ccc(-c2sc(Nc3ccccc3)n[n+]2-c2ccccc2)cc1Br,-8.3,-8.9,0.3,i,0.1,i,nt,nt
CCSc1nnc(NC(=O)c2nc3nc(C)cc(C)n3n2)s1,-4.8,7.6,-2.7,i,-0.3,6.26*,48.3*,-41*
CCOC(=O)c1c(C)n(C)c2ccc(OC)c(NC(=O)CCN3CCC(Cc4ccccc4)CC3)c12,-9.9,1.8,3.3,i,2.5,i,7.3,i
Cc1cc(C)n2nc(C(=O)Nc3cccnc3)nc2n1,-28.9,-6.0,2.9,i,-1.5,8.69*,47.2*,-48*
Cc1cc(C)nc(NS(=O)(=O)c2ccc(NC(=O)C3(c4ccc([N+](=O)[O-])cc4)CCCC3)cc2)n1,-29.5,6.1,-4.2,i,0.0,i,nt,nt
SMILES,NR2E3 ag-1,COUP-TFII inh,GalR3 antagonist,CHT inh,NR2E3 ag-2,CHT PAM,CHT act confirm,HEK293 MP dye
CCC(C)[C@H](NC(=O)N1CCn2c1nc1ccccc12)C(=O)NCc1ccccc1 (stereo not given in full),25.2,10.2,0.7,i,0.3,i,nt,nt
C=CCNC(=O)N1CCC(c2nc3ccc(Cl)cc3[nH]2)CC1,nt,-1.6,nt,nt,nt,nt,nt,nt
O=C(CCC1CCCCC1)NCCN1C2=NC[C@@H](Cc3ccccc3)N2C[C@H]1Cc1ccc(O)cc1,3.4,-7.7,-2.0,i,-1.2,13.4*,37.1*,i
CN1CCCC1=Nc1c2c(nc3ccccc13)N(C)CC2,-0.6,-7.4,-4.7,i,-3.7,8.93*,61.1*,-57.2*
Cc1cc(Nc2ccc(Cl)cc2)nc(NCc2ccccc2)n1,-0.4,20.5,-5.9,i,2.3,i,nt,nt
COc1cc(/C=C2/C(=N)N3N=C(C)SC3=NC2=O)ccc1OS(=O)(=O)c1ccc(C)cc1,-41.0,-12.5,3.8,i,3.8,i,nt,nt
CCC[n+]1c(C)sc2c(OC)ccc(OC)c21,-12.9,11.9,-4.0,i,1.0,11.9*,47.1*,i
COC(=O)c1c(NC(=O)C(C)(C)C)sc2c1CCN(Cc1ccccc1)C2,-17.9,18.2,nt,i,2.2,i,nt,nt
CCOC(=O)c1cnc2cc(C)ccn2c1=O,-13.1,-10.6,4.5,i,3.3,8.47*,51.8*,-48.8*
Cc1nc(Nc2ccc(O)cc2)c2c3c(sc2n1)CCCC3,-2.9,nt,nt,i,1.7,i,nt,nt
CCCCn1c(N2CCC(Cc3ccccc3)CC2)nc2c1c(=O)[nH]c(=O)n2C,33.4,10.1,-0.8,i,1.1,i,18.5*,i
COC(=O)c1c(NC(C)=O)sc2c1CCN(Cc1ccccc1)C2,6.0,-6.7,nt,i,1.5,7.25*,40.3*,-66.3*
Cc1cc(C(=O)NNC(=O)Nc2ccc(Cl)cc2)no1,-2.0,5.5,3.8,i,3.1,i,nt,nt
c1cncc(-c2nc(N3CCOCC3)c3ccccc3n2)c1,-10.0,nt,nt,i,2.0,8.12*,53.3*,-48.9*

# Bioassay records deposited in PubChem by several laboratories.
